{"source": "paper PMC6522132", "about": "(Cell chemical biology, 2017)", "key": {"EphA4-LBD": {"molecular_target": "EphA4-LBD (Homo sapiens, UniProt P54764)", "sequence (P54764 30-209 limits assumed)": "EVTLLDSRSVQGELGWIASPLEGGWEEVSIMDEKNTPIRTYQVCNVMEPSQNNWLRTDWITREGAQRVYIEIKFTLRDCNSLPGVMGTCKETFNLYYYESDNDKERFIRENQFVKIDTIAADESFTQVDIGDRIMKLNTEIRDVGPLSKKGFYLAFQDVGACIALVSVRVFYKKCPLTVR", "assay": "NMR ligand titration", "assay_type": "binding", "conditions": "result in words", "summary_of_the_method": "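Purified human EphA4 ligand-binding domain (LBD), 13Cε-methionine-labelled for the titration, in 50 mM potassium phosphate pH 6.5 with 100 mM NaCl, at 27 °C. 2D [13C,1H]- or [15N,1H]-HSQC spectra of 50 μM LBD were compared with and without test compound. The compound was titrated at 10–50 μM against a DMSO control, and binding was read as chemical-shift changes.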"}, "wt-EphA4 LBD": {"molecular_target": "wt-EphA4 LBD (Homo sapiens, UniProt P54764)", "sequence (P54764 30-209 limits assumed)": "as above", "assay": "Isothermal titration calorimetry", "assay_type": "binding", "conditions": "result in words"}}, "data": [{"smiles": "CC[C@H]1CN2CC[C@]3(C(=O)Nc4ccccc43)[C@@H]2C[C@@H]1/C(=C\\OC)C(=O)OC", "note": "[rhyncophilin]", "values": [{"measurement": "binding to EphA4-LBD in NMR assay", "setting": "EphA4-LBD", "value": "inactive"}, {"measurement": "binding to EphA4-LBD in ITC assay", "setting": "wt-EphA4 LBD", "value": "inactive"}]}]}
